Measurements reported in ChEMBL document CHEMBL1124926, “Structure-activity relationships of antifilarial antimycin analogues: a multivariate pattern recognition study” (J Med Chem, 1990).

Experiments:
[1] = Negative log transformed activity; type: ADME; design: unit not given here
[2] = system: Acanthocheilonema viteae; assay: In vitro macrofilaricidal activity against Dipetalonema viteae was determined using the leakage of incorporated radiolabeled adenine method.; type: functional, organism-based
Outline: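 D. viteae adult females were labelled with radiolabelled adenine, then exposed for 120 h to concentrations descending from 10 μM in serum-free Eagle's minimal essential medium. Viability was scored as leakage of incorporated label into the medium, and the EC50 was the concentration releasing 50% of the adenine taken up.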

[3] = system: Brugia pahangi; assay: (§1) In vivo percent reduction of Brugia pahangi worm in gerbils; type: functional; design: concentration or dose not given beside the values
Outline: (§2)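 Animals were autopsied 35 days after the final dose, and worm recoveries were compared with those from untreated controls.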

[4] = system: Brugia pahangi; assay: as §1; type: functional; outline: as §2
[5] = system: Brugia pahangi; assay: In vivo percent reduction of Brugia pahangi worm in gerbils; Some toxicity; type: functional; outline: as §2

-Log activity [1] | Compound | EC50 [2] [nM] | Worm reduction [3] [%] | Worm reduction [4] [%] | Worm reduction [5] [%]
1.4 | O=C(Nc1ccc(Oc2ccc(Cl)cc2)c(Cl)c1)c1cc([N+](=O)[O-])ccc1O | 40 | 80.6 | – | –
0.48 | O=C(c1ccc(Cl)cc1)c1cc([N+](=O)[O-])ccc1O | 330 | 61 | – | –
-1 | O=C(Nc1ccc(C(O)c2ccccc2)cc1)c1cc([N+](=O)[O-])ccc1O (centres undefined) | > 10000 | 39 | – | –
0.1 | O=C(Nc1ccc(Oc2ccccc2)cc1)c1cc([N+](=O)[O-])ccc1O | 800 | 89 | – | –
0.43 | O=C(Nc1ccc(Nc2ccc(Cl)cc2)c(Cl)c1)c1cc([N+](=O)[O-])ccc1O | 370 | 48 | – | –
1.36 | O=C(Nc1ccc(Sc2ccc(Cl)cc2)c(Cl)c1)c1cc([N+](=O)[O-])ccc1O | 44 | 70 | – | –
1.02 | O=C(Nc1ccc(Oc2ccc(C(F)(F)F)cc2)cc1)c1cc([N+](=O)[O-])ccc1O | 95 | 72 | – | –
0.92 | O=C(Nc1ccc(Oc2ccc([N+](=O)[O-])cc2Cl)cc1)c1cc([N+](=O)[O-])ccc1O | 120 | 70 | – | –
0.23 | CC(C)(C)c1ccc(NC(=O)c2cc([N+](=O)[O-])ccc2O)cc1 | 590 | 44 | – | –
1.03 | O=C(Nc1ccc(Oc2cccc(C(F)(F)F)c2)cc1)c1cc([N+](=O)[O-])ccc1O | 94 | 80 | – | –
0.77 | COc1ccc(Oc2ccc(NC(=O)c3cc([N+](=O)[O-])ccc3O)cc2Cl)cc1 | 170 | 61 | – | –

The remaining lines, values behind:

Compound | -Log activity [1] | EC50 [2] [nM] | Worm reduction [3] [%] | Worm reduction [4] [%] | Worm reduction [5] [%]
CCCCCCCCCCCCCCNC(=O)c1cc([N+](=O)[O-])ccc1O | 0.89 | 128 | – | – | –
N#Cc1ccc(O)c(C(=O)Nc2ccc(Oc3ccc(Cl)cc3)c(Cl)c2)c1 | 1.84 | 14.5 | 17 | – | –
CSc1cccc(C(=O)Nc2ccc(Oc3ccc(Cl)cc3)c(Cl)c2)c1O | 0.42 | 380 | 52 | – | –
O=C(Nc1ccc(Oc2cccc(C(F)(F)F)c2)c(Cl)c1)c1cc([N+](=O)[O-])ccc1O | 1.07 | 85 | 74 | – | –
O=CNc1cccc(C(=O)Nc2ccc(Oc3ccc(Cl)cc3)c(Cl)c2)c1O | -0.38 | 2400 | – | – | –
C[S+]([O-])c1ccc(O)c(C(=O)Nc2ccc(Oc3ccc(Cl)cc3)c(Cl)c2)c1 (centres undefined) | -0.88 | 7500 | 84 | – | –
CCCCCCCCNC(=O)c1cccc(NC=O)c1O | -0.41 | 2600 | – | – | –
O=C(Nc1ccc(C(=O)c2ccc(Cl)cc2)c(Cl)c1)c1cc([N+](=O)[O-])ccc1O | 1.13 | 74 | 14 | – | –
CS(=O)(=O)c1cccc(C(=O)Nc2ccc(Oc3ccc(Cl)cc3)c(Cl)c2)c1O | 0.3 | 500 | 42 | – | –
CCCCCCCCCCCCCCNC(=O)c1cccc([N+](=O)[O-])c1O | 0.82 | 152 | – | – | –
CCCCCCCCCCCCCCCCNC(=O)c1cccc([N+](=O)[O-])c1O | -0.04 | 1100 | – | – | –
CCCCCCCCCCCCCCNC(=O)c1cccc(NC=O)c1O | -0.85 | 7000 | – | 80 | –
CCCCCCCCCCCCNC(=O)c1cc([N+](=O)[O-])ccc1O | 1.41 | 39 | 0 | – | –
O=C(Nc1ccc(Oc2ccc(Cl)cc2)c(Cl)c1)c1cccc([N+](=O)[O-])c1O | 0.82 | 150 | – | – | –
CCCCCCNC(=O)c1cccc(NC=O)c1O | -1 | > 10000 | – | – | –
CS(=O)(=O)c1ccc(O)c(C(=O)Nc2ccc(Oc3ccc(Cl)cc3)c(Cl)c2)c1 | 0 | 1000 | 28 | – | –
O=C(Nc1ccc(Oc2ccc(SC(F)(F)F)cc2)c(Cl)c1)c1cc([N+](=O)[O-])ccc1O | 1.55 | 28 | – | – | 85
CCCCCCCCCCCCCCNC(=O)c1cc(Cl)cc([N+](=O)[O-])c1O | 1.36 | 43.5 | – | – | –
CCCCCCCCCCCCCCNC(=O)c1cccc(NC(C)=O)c1O | -0.9 | 8000 | – | – | –
CSc1ccc(O)c(C(=O)Nc2ccc(Oc3ccc(Cl)cc3)c(Cl)c2)c1 | 0.32 | 480 | 58 | – | –
